Laboratory results from ChEMBL document CHEMBL4610098, “Isolation and Synthesis of Veranamine, an Antidepressant Lead from the Marine Sponge Verongula rigida” (J Nat Prod, 2020).
Activity calls are given as the source filed them. The calls are words filed in the database; no cut-off is given here.

Columns and labels:
[1] = target: Muscarinic acetylcholine receptor M1 (Homo sapiens, UniProt P11229); assay: Binding affinity to muscarinic acetylcholine receptor M1 (unknown origin)
[2] = target: 5-hydroxytryptamine receptor 3A (Homo sapiens, UniProt P46098); assay: Binding affinity to 5HT3 receptor (unknown origin)
Histamine H3 receptor = Histamine H3 receptor (Homo sapiens, UniProt Q9Y5N1); assay: Binding affinity to histamine H3 receptor (unknown origin)
D(2) dopamine receptor = D(2) dopamine receptor (Homo sapiens, UniProt P14416); assay: Binding affinity to dopamine D2 receptor (unknown origin)
[3] = target: 5-hydroxytryptamine receptor 2B (Homo sapiens, UniProt P41595); assay: Binding affinity to 5HT2B receptor (unknown origin)
[4] = target: T1, 5-hydroxytryptamine receptor 7 (Homo sapiens, UniProt P34969); assay: Binding affinity to 5HT7A receptor (unknown origin)
[5] = target: 5-hydroxytryptamine receptor 1E (Homo sapiens, UniProt P28566); assay: Binding affinity to 5HT1E receptor (unknown origin)
D(4) dopamine receptor = D(4) dopamine receptor (Homo sapiens, UniProt P21917); assay: Binding affinity to dopamine D4 receptor (unknown origin)
Histamine H2 receptor = Histamine H2 receptor (Homo sapiens, UniProt P25021); assay: Binding affinity to histamine H2 receptor (unknown origin)
[6] = target: 5-hydroxytryptamine receptor 1D (Homo sapiens, UniProt P28221); assay: Binding affinity to 5HT1D receptor (unknown origin)
[7] = target: Alpha-2C adrenergic receptor (Homo sapiens, UniProt P18825); assay: Binding affinity to adrenoceptor alpha 2C (unknown origin)
[8] = target: Muscarinic acetylcholine receptor M5 (Homo sapiens, UniProt P08912); assay: Binding affinity to muscarinic acetylcholine receptor M5 (unknown origin)
[9] = target: 5-hydroxytryptamine receptor 1B (Homo sapiens, UniProt P28222); assay: Binding affinity to 5HT1B receptor (unknown origin)
[10] = target: Sodium-dependent serotonin transporter (Homo sapiens, UniProt P31645); assay: Binding affinity to SERT (unknown origin)
[11] = target: Kappa-type opioid receptor (Homo sapiens, UniProt P41145); assay: Binding affinity to KOR (unknown origin)
[12] = target: Alpha-2B adrenergic receptor (Homo sapiens, UniProt P18089); assay: Binding affinity to adrenoceptor alpha 2B (unknown origin)
[13] = target: Muscarinic acetylcholine receptor M4 (Homo sapiens, UniProt P08173); assay: Binding affinity to muscarinic acetylcholine receptor M4 (unknown origin)
[14] = target: Sodium-dependent dopamine transporter (Homo sapiens, UniProt Q01959); assay: Binding affinity to DAT (unknown origin)
[15] = target: Muscarinic acetylcholine receptor M3 (Homo sapiens, UniProt P20309); assay: Binding affinity to muscarinic acetylcholine receptor M3 (unknown origin)
[16] = target: Sigma intracellular receptor 2 (Homo sapiens, UniProt Q5BJF2); assay: Binding affinity to sigma2 receptor (unknown origin)
Mu-type opioid receptor = Mu-type opioid receptor (Homo sapiens, UniProt P35372); assay: Binding affinity to MOR (unknown origin)
[17] = target: Alpha-1B adrenergic receptor (Homo sapiens, UniProt P35368); assay: Binding affinity to adrenoceptor alpha 1B (unknown origin)
[18] = target: 5-hydroxytryptamine receptor 5A (Homo sapiens, UniProt P47898); assay: Binding affinity to 5HT5A receptor (unknown origin)
D(1B) dopamine receptor = D(1B) dopamine receptor (Homo sapiens, UniProt P21918); assay: Binding affinity to dopamine D5 receptor (unknown origin)
[19] = target: 5-hydroxytryptamine receptor 2C (Homo sapiens, UniProt P28335); assay: Binding affinity to 5HT2C receptor (unknown origin)
Histamine H1 receptor = Histamine H1 receptor (Homo sapiens, UniProt P35367); assay: Binding affinity to histamine H1 receptor (unknown origin)
[20] = target: 5-hydroxytryptamine receptor 1A (Homo sapiens, UniProt P08908); assay: Binding affinity to 5HT1A receptor (unknown origin)
[21] = target: Sodium-dependent noradrenaline transporter (Homo sapiens, UniProt P23975); assay: Binding affinity to NET (unknown origin)
[22] = target: Alpha-1A adrenergic receptor (Homo sapiens, UniProt P35348); assay: Binding affinity to adrenoceptor alpha 1A (unknown origin)
[23] = target: 5-hydroxytryptamine receptor 2A (Homo sapiens, UniProt P28223); assay: Binding affinity to 5HT2A receptor (unknown origin)
[24] = target: 5-hydroxytryptamine receptor 6 (Homo sapiens, UniProt P50406); assay: Binding affinity to 5HT6 receptor (unknown origin)
[25] = target: Muscarinic acetylcholine receptor M2 (Homo sapiens, UniProt P08172); assay: Binding affinity to muscarinic acetylcholine receptor M2 (unknown origin)
[26] = Effect on locomotor activity in Swiss Webster (Harlan) mouse at 20 mg/kg, ip after 30 mins by automated activity monitoring system based assay; type: ADME, organism-based; details: in vivo, 0.5 h
In short: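 Mice in groups of five, 12 h light/dark, randomized (n = 6–10/group), dosed i.p. in saline, 10% ethanol or 10% ethanol/1% DMSO vehicle, desipramine 20 mg/kg reference. Each mouse put in Plexiglas enclosure right after injection; photobeam interruptions recorded for 30 min, with counts from the last 10 min quantified and analyzed.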

D(1A) dopamine receptor = D(1A) dopamine receptor (Homo sapiens, UniProt P21728); assay: Binding affinity to dopamine D1 receptor (unknown origin)
D(3) dopamine receptor = D(3) dopamine receptor (Homo sapiens, UniProt P35462); assay: Binding affinity to dopamine D3 receptor (unknown origin)
Histamine H4 receptor = Histamine H4 receptor (Homo sapiens, UniProt Q9H3N8); assay: Binding affinity to histamine H4 receptor (unknown origin)
[27] = target: Sigma non-opioid intracellular receptor 1 (Homo sapiens, UniProt Q99720); assay: Binding affinity to sigma1 receptor (unknown origin)
[28] = target: Delta-type opioid receptor (Homo sapiens, UniProt P41143); assay: Binding affinity to DOR (unknown origin)
Mus musculus = assay: Antidepressant activity in Swiss Webster (Harlan) mouse assessed as decrease in immobility time at 20 mg/kg, ip after 30 mins by forced swim test; type: functional, organism-based
In short: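 Mice housed five per cage on 12 h light/dark cycle, randomized (n = 6–10/group), given i.p. dose in saline, 10% ethanol or 10% ethanol/1% DMSO vehicle; desipramine 20 mg/kg as reference. Directly after 30 min locomotor session, each mouse placed in water-filled cylinder (8 cm depth, 25 °C), videotaped 6 min; immobility over final 4 min timed by three observers, averaged.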

[29] = target: Alpha-2A adrenergic receptor (Homo sapiens, UniProt P08913); assay: Binding affinity to adrenoceptor alpha 2A (unknown origin)
[30] = target: T1, 5-hydroxytryptamine receptor 7; assay: Binding affinity to 5HT7 receptor (unknown origin)
[31] = target: Beta-1 adrenergic receptor (Homo sapiens, UniProt P08588); assay: Binding affinity to beta1 adrenoceptor (unknown origin)

T1 sequence (P34969 whole entry): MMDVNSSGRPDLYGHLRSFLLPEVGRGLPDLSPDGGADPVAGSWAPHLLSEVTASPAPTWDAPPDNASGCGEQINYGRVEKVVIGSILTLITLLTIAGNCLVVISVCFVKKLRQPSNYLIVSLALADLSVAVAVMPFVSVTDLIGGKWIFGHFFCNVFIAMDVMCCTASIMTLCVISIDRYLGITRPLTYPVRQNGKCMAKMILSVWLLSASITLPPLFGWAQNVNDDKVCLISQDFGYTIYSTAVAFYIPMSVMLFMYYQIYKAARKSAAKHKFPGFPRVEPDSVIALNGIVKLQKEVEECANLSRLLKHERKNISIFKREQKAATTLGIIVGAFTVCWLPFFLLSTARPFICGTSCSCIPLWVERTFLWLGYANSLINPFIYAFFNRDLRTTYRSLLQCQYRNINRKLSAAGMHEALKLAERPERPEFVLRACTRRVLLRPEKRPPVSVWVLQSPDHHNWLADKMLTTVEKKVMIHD
Chain of Histamine H1 receptor (P35367 whole entry): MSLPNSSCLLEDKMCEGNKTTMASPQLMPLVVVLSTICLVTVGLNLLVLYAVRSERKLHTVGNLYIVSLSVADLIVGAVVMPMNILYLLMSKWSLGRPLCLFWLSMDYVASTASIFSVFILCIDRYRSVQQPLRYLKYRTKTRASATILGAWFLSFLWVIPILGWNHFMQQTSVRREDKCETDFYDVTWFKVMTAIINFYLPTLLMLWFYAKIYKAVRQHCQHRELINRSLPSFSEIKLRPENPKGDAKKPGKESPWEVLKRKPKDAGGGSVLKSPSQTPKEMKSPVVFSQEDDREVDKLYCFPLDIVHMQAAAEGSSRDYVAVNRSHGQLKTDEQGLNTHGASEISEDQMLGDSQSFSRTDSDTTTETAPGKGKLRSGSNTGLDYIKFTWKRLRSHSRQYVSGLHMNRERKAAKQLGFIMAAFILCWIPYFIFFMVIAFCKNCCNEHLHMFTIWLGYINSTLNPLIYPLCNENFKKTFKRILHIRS
Chain of 5-hydroxytryptamine receptor 1A (P08908 whole entry): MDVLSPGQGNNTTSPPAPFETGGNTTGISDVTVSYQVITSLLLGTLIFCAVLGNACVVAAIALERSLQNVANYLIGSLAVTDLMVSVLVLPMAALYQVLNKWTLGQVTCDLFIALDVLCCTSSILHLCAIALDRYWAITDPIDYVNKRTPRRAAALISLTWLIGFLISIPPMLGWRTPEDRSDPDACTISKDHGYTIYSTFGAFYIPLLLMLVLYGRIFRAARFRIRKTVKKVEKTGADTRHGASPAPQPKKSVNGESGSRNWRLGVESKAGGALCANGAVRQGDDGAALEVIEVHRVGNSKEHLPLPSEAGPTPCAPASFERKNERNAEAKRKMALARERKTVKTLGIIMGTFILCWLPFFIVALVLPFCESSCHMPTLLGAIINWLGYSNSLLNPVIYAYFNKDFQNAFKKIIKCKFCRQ
Chain of 5-hydroxytryptamine receptor 2C (P28335 whole entry): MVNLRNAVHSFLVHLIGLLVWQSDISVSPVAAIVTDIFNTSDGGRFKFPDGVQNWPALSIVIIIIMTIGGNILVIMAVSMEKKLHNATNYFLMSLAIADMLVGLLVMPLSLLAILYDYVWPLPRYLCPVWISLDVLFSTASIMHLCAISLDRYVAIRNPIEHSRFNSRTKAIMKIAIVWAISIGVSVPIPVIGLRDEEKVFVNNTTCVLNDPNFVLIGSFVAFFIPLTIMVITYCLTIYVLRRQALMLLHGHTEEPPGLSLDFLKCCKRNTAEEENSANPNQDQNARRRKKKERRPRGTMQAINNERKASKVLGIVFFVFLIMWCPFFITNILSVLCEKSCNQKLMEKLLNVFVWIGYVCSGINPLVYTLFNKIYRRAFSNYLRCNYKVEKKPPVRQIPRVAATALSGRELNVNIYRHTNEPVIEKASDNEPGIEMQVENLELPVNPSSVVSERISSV
Chain of 5-hydroxytryptamine receptor 1E (P28566 whole entry): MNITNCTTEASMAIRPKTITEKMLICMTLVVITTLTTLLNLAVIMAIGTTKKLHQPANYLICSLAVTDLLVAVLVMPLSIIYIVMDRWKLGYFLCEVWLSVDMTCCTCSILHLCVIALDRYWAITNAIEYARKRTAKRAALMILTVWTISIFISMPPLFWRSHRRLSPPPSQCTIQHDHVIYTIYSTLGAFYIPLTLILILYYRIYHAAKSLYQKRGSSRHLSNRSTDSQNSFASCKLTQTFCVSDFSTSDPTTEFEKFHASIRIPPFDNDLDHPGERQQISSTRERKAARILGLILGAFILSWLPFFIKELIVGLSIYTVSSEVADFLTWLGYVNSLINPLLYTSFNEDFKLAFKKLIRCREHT
Chain of Mu-type opioid receptor (P35372 whole entry): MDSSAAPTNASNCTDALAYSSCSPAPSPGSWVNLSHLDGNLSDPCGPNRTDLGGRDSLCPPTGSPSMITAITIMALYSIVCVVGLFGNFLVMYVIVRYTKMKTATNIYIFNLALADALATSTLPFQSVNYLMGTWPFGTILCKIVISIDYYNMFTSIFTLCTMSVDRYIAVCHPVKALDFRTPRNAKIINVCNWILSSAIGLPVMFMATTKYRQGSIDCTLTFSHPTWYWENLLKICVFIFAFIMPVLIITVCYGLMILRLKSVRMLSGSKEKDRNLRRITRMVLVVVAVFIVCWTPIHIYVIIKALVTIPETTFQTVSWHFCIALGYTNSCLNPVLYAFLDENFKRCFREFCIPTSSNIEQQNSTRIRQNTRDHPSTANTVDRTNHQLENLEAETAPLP
Chain of Alpha-2A adrenergic receptor (P08913 whole entry): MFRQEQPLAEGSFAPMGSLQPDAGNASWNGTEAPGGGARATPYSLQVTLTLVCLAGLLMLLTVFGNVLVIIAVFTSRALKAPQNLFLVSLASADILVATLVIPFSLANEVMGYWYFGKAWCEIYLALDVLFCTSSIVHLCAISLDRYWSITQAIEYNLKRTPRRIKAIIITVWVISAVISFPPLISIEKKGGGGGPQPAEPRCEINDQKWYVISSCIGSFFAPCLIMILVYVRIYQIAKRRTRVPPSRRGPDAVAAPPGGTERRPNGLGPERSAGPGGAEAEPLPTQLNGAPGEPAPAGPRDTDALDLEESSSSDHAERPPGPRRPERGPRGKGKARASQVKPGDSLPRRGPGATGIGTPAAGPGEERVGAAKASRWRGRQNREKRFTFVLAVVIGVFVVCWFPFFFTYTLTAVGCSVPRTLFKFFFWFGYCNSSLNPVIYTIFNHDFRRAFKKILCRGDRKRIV
Chain of Kappa-type opioid receptor (P41145 whole entry): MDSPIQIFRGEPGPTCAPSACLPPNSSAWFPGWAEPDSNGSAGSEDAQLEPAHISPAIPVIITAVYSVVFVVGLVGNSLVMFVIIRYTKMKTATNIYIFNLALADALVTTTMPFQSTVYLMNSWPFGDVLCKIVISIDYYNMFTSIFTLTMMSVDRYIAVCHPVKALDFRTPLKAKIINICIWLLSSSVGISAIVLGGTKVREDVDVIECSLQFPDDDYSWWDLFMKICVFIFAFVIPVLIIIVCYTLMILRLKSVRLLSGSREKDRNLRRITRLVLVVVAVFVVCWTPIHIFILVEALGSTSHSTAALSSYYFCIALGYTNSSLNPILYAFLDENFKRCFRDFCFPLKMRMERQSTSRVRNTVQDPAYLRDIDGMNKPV
Chain of D(4) dopamine receptor (P21917 whole entry): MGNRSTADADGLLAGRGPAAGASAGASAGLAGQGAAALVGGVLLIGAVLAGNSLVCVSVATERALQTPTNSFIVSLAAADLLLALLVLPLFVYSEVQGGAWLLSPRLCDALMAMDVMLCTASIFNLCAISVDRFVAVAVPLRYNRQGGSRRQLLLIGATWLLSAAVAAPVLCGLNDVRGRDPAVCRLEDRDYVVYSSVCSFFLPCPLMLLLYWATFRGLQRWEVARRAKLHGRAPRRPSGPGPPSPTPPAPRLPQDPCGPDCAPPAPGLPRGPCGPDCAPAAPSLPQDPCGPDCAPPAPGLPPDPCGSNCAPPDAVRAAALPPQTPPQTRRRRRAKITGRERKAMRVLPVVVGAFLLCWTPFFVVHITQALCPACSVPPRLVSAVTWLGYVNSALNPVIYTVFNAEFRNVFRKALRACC
Chain of Alpha-1B adrenergic receptor (P35368 whole entry): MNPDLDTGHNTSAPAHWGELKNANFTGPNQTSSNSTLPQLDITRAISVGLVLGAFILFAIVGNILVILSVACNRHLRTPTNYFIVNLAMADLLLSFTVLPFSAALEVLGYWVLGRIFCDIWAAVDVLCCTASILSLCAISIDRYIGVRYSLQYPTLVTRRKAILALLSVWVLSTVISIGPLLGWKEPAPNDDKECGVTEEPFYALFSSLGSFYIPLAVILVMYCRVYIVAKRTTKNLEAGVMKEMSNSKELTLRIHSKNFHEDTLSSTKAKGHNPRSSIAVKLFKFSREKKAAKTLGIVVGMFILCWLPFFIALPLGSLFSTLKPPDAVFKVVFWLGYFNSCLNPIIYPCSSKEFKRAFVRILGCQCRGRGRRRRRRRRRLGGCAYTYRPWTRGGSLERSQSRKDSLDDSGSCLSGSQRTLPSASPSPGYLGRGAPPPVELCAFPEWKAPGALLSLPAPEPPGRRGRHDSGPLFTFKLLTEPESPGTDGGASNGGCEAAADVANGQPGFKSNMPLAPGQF
Chain of Muscarinic acetylcholine receptor M5 (P08912 whole entry): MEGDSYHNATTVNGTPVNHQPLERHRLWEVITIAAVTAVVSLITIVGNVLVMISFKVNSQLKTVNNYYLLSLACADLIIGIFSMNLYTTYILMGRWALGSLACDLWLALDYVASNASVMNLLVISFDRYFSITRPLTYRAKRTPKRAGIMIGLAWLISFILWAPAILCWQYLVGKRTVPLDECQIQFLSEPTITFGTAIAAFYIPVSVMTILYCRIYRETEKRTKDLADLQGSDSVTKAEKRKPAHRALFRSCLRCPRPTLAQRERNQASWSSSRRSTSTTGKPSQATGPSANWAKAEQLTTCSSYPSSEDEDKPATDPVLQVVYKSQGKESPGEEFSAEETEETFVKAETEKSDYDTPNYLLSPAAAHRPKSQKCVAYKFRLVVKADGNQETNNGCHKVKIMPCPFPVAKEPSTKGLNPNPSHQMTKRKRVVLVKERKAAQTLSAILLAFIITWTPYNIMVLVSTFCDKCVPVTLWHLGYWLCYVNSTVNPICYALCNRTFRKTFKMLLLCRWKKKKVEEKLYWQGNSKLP

Q: Which Ki [1] does the source give for `Cc1nccc2c1C(C)(C)Nc1cc(Br)ccc1-2` here?
A: Its Ki is > 10 µM.

Q: And the Ki [2]?
A: Its Ki is > 10 µM.

Q: What about the Ki (Histamine H3 receptor) of the same compound?
A: The Ki was > 10 µM.

Q: And the Ki (D(2) dopamine receptor)?
A: The Ki was > 10 µM.

Q: And the Ki [3]?
A: Its Ki is 390 nM.

Q: What about the Ki [4] of the same compound?
A: The Ki was > 10 µM.

Q: What about the Ki [5] of the same compound?
A: Its Ki is > 10 µM.

Q: What about the Ki (D(4) dopamine receptor) of the same compound?
A: Its Ki is > 10 µM.

Q: What about the Ki (Histamine H2 receptor) of the same compound?
A: The Ki was > 10 µM.

Q: And the Ki [6]?
A: The Ki was > 10 µM.

Q: And the Ki [7]?
A: Its Ki is > 10 µM.

Q: What about the Ki [8] of the same compound?
A: Its Ki is > 10 µM.

Q: And the Ki [9]?
A: Its Ki is > 10 µM.

Q: What about the Ki [10] of the same compound?
A: Its Ki is > 10 µM.

Q: What about the Ki [11] of the same compound?
A: The Ki was > 10 µM.

Q: And the Ki [12]?
A: The Ki was > 10 µM.

Q: What about the Ki [13] of the same compound?
A: Its Ki is > 10 µM.

Q: And the Ki [14]?
A: Its Ki is > 10 µM.

Q: And the Ki [15]?
A: Its Ki is > 10 µM.

Q: What about the Ki [16] of the same compound?
A: The Ki was > 10 µM.

Q: And the Ki (Mu-type opioid receptor)?
A: Its Ki is > 10 µM.

Q: And the Ki [17]?
A: The Ki was > 10 µM.

Q: And the Ki [18]?
A: Its Ki is > 10 µM.

Q: And the Ki (D(1B) dopamine receptor)?
A: The Ki was > 10 µM.

Q: And the Ki [19]?
A: The Ki was > 10 µM.

Q: What about the Ki (Histamine H1 receptor) of the same compound?
A: The Ki was > 10 µM.

Q: What about the Ki [20] of the same compound?
A: Its Ki is > 10 µM.

Q: And the Ki [21]?
A: Its Ki is > 10 µM.

Q: And the Ki [22]?
A: Its Ki is > 10 µM.

Q: What about the Ki [23] of the same compound?
A: The Ki was > 10 µM.

Q: And the Ki [24]?
A: Its Ki is > 10 µM.

Q: And the Ki [25]?
A: Its Ki is > 10 µM.

Q: And the Activity [26]?
A: The Activity was “Non-Toxic”.

Q: And the Ki (D(1A) dopamine receptor)?
A: Its Ki is > 10 µM.

Q: And the Ki (D(3) dopamine receptor)?
A: The Ki was > 10 µM.

Q: What about the Ki (Histamine H4 receptor) of the same compound?
A: The Ki was > 10 µM.

Q: What about the Ki [27] of the same compound?
A: The Ki was 560 nM.

Q: And the Ki [28]?
A: Its Ki is > 10 µM.

Q: What about the Activity (Mus musculus) of the same compound?
A: The Activity was “Active”.

Q: And the Ki [29]?
A: The Ki was > 10 µM.

Q: What about the Ki [30] of the same compound?
A: Its Ki is > 10 µM.

Q: What about the Ki [31] of the same compound?
A: The Ki was > 10 µM.

Q: With `CNCCCN1c2ccccc2CCc2ccccc21` as the compound, how does the Activity (Mus musculus) read?
A: Its Activity is “Active”.
